This is an account of results in ChEMBL document CHEMBL1123309, “Esters and lactones of phenolic amino carboxylic acids: prodrugs for iron chelation” (J Med Chem, 1986).

Series [1] can be described thus: Compound was evaluated for lethal dose after intraperitoneal administration using iron overload rat model. Particulars: in vivo, ip. It is filed as toxicity, organism-based.
The subject of series [2] is Rattus norvegicus. Put plainly: Percent change in iron levels was determined in feces using iron overload rat model where the route of administration is Intraperitoneal. It is filed as functional.
Series [3] relates to Rattus norvegicus. Put plainly: Percent change in iron levels was determined in feces using iron overload rat model where the route of administration is Peroral. It is filed as functional.
Series [4] has as its system Rattus norvegicus. Put plainly: Percent change in iron levels was determined in urine using iron overload rat model where the route of administration is Intraperitoneal. It is filed as functional.
Series [5] has as its system Rattus norvegicus. Briefly: Percent change in iron levels was determined in urine using iron overload rat model where the route of administration is Peroral. It is filed as functional.
Series [6] concerns Mus musculus. Put plainly: BDF1 male mice were administered with 200 mg/kg intraperitoneally and percent change in iron levels was determined in Feces. The format is functional. Particulars: route intraperitoneal. In a few lines:
(§1)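 Male BDF1 mice made iron-overloaded by transfusion of washed, heat-treated (50 °C, 30 min) canine red cells. Dosing began 2 days after the last transfusion, once daily for 7 days, in distilled water or 2% Polysorbate 80 suspension. Daily group urine was collected. Pooled feces were digested in 1 N HCl (90 °C, 30 min). Liver and spleen were homogenized in saline. Iron was measured by atomic absorption and expressed as % change vs transfused controls.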

For series [7], the system named is Mus musculus. Briefly: BDF1 male mice were administered with 200 mg/kg intraperitoneally and percent change in iron levels was determined in Spleen. Particulars: route intraperitoneal. The format is functional. In a few lines:
as §1

Series [8] has as its system Mus musculus. Put plainly: BDF1 male mice were administered with 200 mg/kg intraperitoneally and percent change in iron levels was determined in Urine. It is filed as functional. Particulars: route intraperitoneal. In a few lines: as §1
Series [9] has as its system Mus musculus. Briefly: BDF1 male mice were administered reduced to 100 mg/kg on day 4 intraperitoneally and percent change in iron levels was determined in Feces. It is filed as functional. Conditions: route oral, in the assay text read “orally” for “intraperitoneally”. In short, it runs like this:
as §1

Series [10] deals with Mus musculus. Put plainly: BDF1 male mice were administered reduced to 100 mg/kg on day 4 intraperitoneally and percent change in iron levels was determined in Liver. It is filed as functional. Conditions: route oral, in the assay text read “orally” for “intraperitoneally”. In a few lines: as §1
The subject of series [11] is Mus musculus. Briefly: BDF1 male mice were administered reduced to 100 mg/kg on day 4 intraperitoneally and percent change in iron levels was determined in Spleen. The format is functional. Particulars: route oral, in the assay text read “orally” for “intraperitoneally”. In short, it runs like this:
as §1

Series [12] concerns Mus musculus. Briefly: BDF1 male mice were administered reduced to 100 mg/kg on day 4 intraperitoneally and percent change in iron levels was determined in Urine. The format is functional. Particulars: route oral, in the assay text read “orally” for “intraperitoneally”. In short, it runs like this: as §1
For series [13], the system named is Mus musculus. Put plainly: BDF1 male mice were administered with 200 mg/kg intraperitoneally and number of survivors was determined out of 10 tested. It is filed as functional. Particulars: route intraperitoneal, 200 mg/kg. In short, it runs like this:
(§2)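 Male BDF1 mice were iron-loaded by transfusion of canine red cells. The cells were heparinised, washed twice in isotonic saline and heated at 50 °C for 30 min. Dosing started two days after the last transfusion, once daily for 7 consecutive days. Compounds were given in distilled water or as a fine aqueous suspension with Polysorbate 80 (2% final). Toxic signs were recorded daily and survivors counted per group.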

The subject of series [14] is Mus musculus. Briefly: BDF1 male mice were administered with 250 mg/kg orally and percent change in iron levels was determined in Feces. It is filed as functional. Conditions: route oral. In a few lines: (§3)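 Hypertransfused male BDF1 mice (canine red cells, washed and heated at 50 °C for 30 min) were dosed orally for 7 days with compound in distilled water or a fine suspension with Polysorbate 80 (2% final). Daily group urine and pooled feces (1 N HCl digest, 90 °C, 30 min, triplicate) were collected, and liver and spleen were homogenized. Iron was measured by atomic absorption and reported as % change vs transfused control.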

The test system of series [15] is Mus musculus. Put plainly: BDF1 male mice were administered with 250 mg/kg orally and percent change in iron levels was determined in Liver. The format is functional. Conditions: route oral. In a few lines: as §3
Series [16] deals with Mus musculus. Briefly: BDF1 male mice were administered with 250 mg/kg orally and percent change in iron levels was determined in Spleen. The format is functional. Particulars: route oral. In a few lines: as §3
In series [17] the test system is Mus musculus. Put plainly: BDF1 male mice were administered with 250 mg/kg orally and percent change in iron levels was determined in Urine. It is filed as functional. Particulars: route oral. In a few lines: as §3
The test system of series [18] is Mus musculus. Briefly: BDF1 male mice were administered with the compound and number of survivors was determined at a dose 250 mg/kg peroral out of 10 tested. It is filed as functional. Conditions: route oral. In a few lines: as §2

Structures are written as SMILES. Values joined by “and” are separate entries in the source; they are usually repeats but may differ in a detail not shown here. Identical values can stand only once.

Consider `COC(=O)C(NCCNC(C(=O)OC)c1ccccc1O)c1ccccc1O` (centres undefined), for which the median lethal dose (LD50) (usually the dose expected to kill half of the subjects tested) in [1] is no less than 800 mg/kg. Further, the Iron change in the series on Rattus norvegicus [2] was found to be 104%; in the series with Rattus norvegicus [3] it was 89%; with Rattus norvegicus [4], 188%; in the series with Rattus norvegicus [5] it was 115%.
On to `CCOC(=O)C(NCCNC(C(=O)OCC)c1ccccc1O)c1ccccc1O` (centres undefined), for which, in series [1], the 50% lethal dose (LD50) is no less than 800 mg/kg.
For `O=C(O)CN(CCN(CC(=O)O)Cc1ccccc1O)Cc1ccccc1O`, the Iron change is 38% with Mus musculus [6]; -5% in the series on Mus musculus [7]; 50% in the series on Mus musculus [8]; -7% in the series on Mus musculus [9]; -3% in the series on Mus musculus [10]; -9% in the series with Mus musculus [11]. In addition, the Iron change in the series with Mus musculus [12] came to 14%; with Rattus norvegicus [2], 195%; with Rattus norvegicus [3] it was 53%; in the series with Rattus norvegicus [4], 196%; in the series with Rattus norvegicus [5], 40%. Moreover, the No. of survivors in the series on Mus musculus [13] was 10 and 9. Moreover, the LD50 in series [1] was no less than 800 mg/kg.
With `O=C(CN(CCN(CC(=O)OCc1ccccc1)Cc1ccccc1O)Cc1ccccc1O)OCc1ccccc1`, the Iron change in the series with Mus musculus [14] is reported as -10%; in the series with Mus musculus [15] it was -10%; with Mus musculus [16], -21%; in the series on Mus musculus [17], 62%. In the series on Mus musculus [18], this compound displayed a No. of survivors of 10.
